Columns and labels:
[1] = biological target: Inosine-5'-monophosphate dehydrogenase 2 (Homo sapiens) (UniProt P12268); assay: Inhibitory binding constant was determined against human Inosine-5'-monophosphate dehydrogenase 2 (IMPDH type II) from intercept of Michaelis-Menten plot
Procedure, shortened: (§1)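 Human IMPDH type II, stored at -70 °C in 20 mM Tris-HCl pH 8, 20 mM KCl, 1 mM EDTA, 1 mM DTT, thawed and filtered before use. Assay at 37 °C, started by adding enzyme, with saturating IMP. NADH formation read at 340 nm for 2–10 min. NAD at 20, 40, 80 and 160 µM, with two or three inhibitor levels. Kii (intercept) and Kis (slope) obtained by direct least-squares fit to the noncompetitive equation.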

[2] = biological target: Inosine-5'-monophosphate dehydrogenase 2 (Homo sapiens) (UniProt P12268); assay: Inhibitory binding constant was determined against human Inosine-5'-monophosphate dehydrogenase 2 (IMPDH type II) from slope of Michaelis-Menten plot; procedure, shortened: as §1

Chain of Inosine-5'-monophosphate dehydrogenase 2 (Homo sapiens) (P12268 2-514 limits assumed): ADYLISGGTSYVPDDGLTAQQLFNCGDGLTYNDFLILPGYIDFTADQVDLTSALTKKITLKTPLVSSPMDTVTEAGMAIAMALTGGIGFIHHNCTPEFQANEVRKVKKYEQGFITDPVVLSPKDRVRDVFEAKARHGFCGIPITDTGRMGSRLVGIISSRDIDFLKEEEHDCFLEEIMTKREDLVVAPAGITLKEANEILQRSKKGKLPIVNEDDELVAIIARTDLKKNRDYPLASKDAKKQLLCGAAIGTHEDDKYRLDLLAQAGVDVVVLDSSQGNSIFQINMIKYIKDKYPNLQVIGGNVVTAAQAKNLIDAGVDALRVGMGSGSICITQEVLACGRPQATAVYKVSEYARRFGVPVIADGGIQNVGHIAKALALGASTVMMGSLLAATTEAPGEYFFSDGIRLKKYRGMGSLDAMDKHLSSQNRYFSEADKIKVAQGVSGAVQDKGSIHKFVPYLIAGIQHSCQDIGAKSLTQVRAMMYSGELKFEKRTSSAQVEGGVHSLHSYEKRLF

| SMILES | Kii [1] | Kis [2] |
| --- | --- | --- |
| NC(=O)c1csc([C@@H]2O[C@H](COP(=O)(O)CP(=O)(O)OC[C@@H]3O[C@H](n4cnc5c(N)ncnc54)[C@@H](O)[C@H]3O)[C@@H](O)[C@H]2O)n1 | 0.11 µM | – |
| NC(=O)c1csc([C@@H]2O[C@H](COP(=O)(O)C(F)(F)P(=O)(O)OC[C@@H]3O[C@H](n4cnc5c(N)ncnc54)[C@@H](O)[C@H]3O)[C@@H](O)[C@H]2O)n1 | 0.17 µM | 0.3 µM |
| NC(=O)c1csc([C@@H]2O[C@H](COP(=O)(O)OP(=O)(O)OC[C@@H]3O[C@H](n4cnc5c(N)ncnc54)[C@@H](O)[C@H]3F)[C@@H](O)[C@H]2O)n1 | 0.7 µM | 1.5 µM |
| NC(=O)c1csc([C@H]2O[C@@H](COP(=O)(O)OP(=O)(O)OC[C@H]3O[C@@H](n4cnc5c(N)ncnc54)[C@H](O)[C@@H]3O)[C@H](O)[C@@H]2O)n1 | 0.19 µM | 0.3 µM |
| NC(=O)c1csc([C@@H]2O[C@H](COP(=O)(O)OP(=O)(O)OC[C@@H]3O[C@H](n4cnc5c(N)ncnc54)[C@@H](F)[C@H]3O)[C@@H](O)[C@H]2O)n1 | 0.5 µM | 6 µM |
| NC(=O)c1csc([C@@H]2O[C@H](COP(=O)(O)OP(=O)(O)OC[C@@H]3O[C@H](n4cnc5c(N)ncnc54)[C@H](F)[C@H]3O)[C@@H](O)[C@H]2O)n1 | 2.9 µM | 13 µM |

From ChEMBL document CHEMBL1128279, “Potent inhibitors of human inosine monophosphate dehydrogenase type II. Fluorine-substituted analogues of thiazole-4-carboxamide adenine dinucleotide” (J Med Chem, 1995)
